ChEMBL document CHEMBL5338796, “Discovery of a Selective and Orally Bioavailable FGFR2 Degrader for Treating Gastric Cancer” (J Med Chem, 2023)
Calls of active or inactive are those of the source. The rule behind the calls is not given here.

Tests used:
[1] = target: Fibroblast growth factor receptor 2 (Homo sapiens) (UniProt P21802); assay: Inhibition of partial length human FGFR2 at 1000 nM by KINOMEscan analysis relative to control
Method in brief: (§1)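 97-kinase scanEDGE panel screened at 1000 nM; results reported as % Ctrl, lower values meaning stronger inhibition.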

[2] = target: Macrophage colony-stimulating factor 1 receptor (Homo sapiens) (UniProt P07333); assay: Inhibition of partial length human CSF1R at 1000 nM by KINOMEscan analysis relative to control; method in brief: as §1
[3] = target: Macrophage colony-stimulating factor 1 receptor (Homo sapiens) (UniProt P07333); assay: Induction of CSF1R degradation in human THP-1 cells at 0.5 to 10 uM measured for 6 hrs Western blot analysis; format: cell-based; conditions: dose 0.0005-10 µM, in the assay text read “0.5 nM to 10 uM” for “0.5 to 10 uM”
Method in brief: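 THP-1 cells exposed 6 h to 0.5–10,000 nM degrader (from 10 mM DMSO stock, final DMSO below 0.5%); lysates in 2× loading buffer, SDS-PAGE, PVDF, anti-CSF1R (1:1000) with β-actin loading control, ECL detection.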

[4] = target: Fibroblast growth factor receptor 4 (Homo sapiens) (UniProt P22455); assay: Induction of FGFR4 degradation in human Huh-7 cells at 100 nM measured for 6 hrs Western blot analysis; format: cell-based
Method in brief: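 NCI-H1581 (FGFR1), MCF7 (FGFR3) and Huh7 (FGFR4) cells, which endogenously express the isoforms, treated with 100 nM for 6 h; isoform levels by Western blot against β-actin, three biologically independent experiments.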

BaF3 [5] = assay: Antiproliferative activity against mouse BaF3 cells expressing Tel-FGFR2 assessed as cell growth inhibition measured after 72 hrs by celltiter-glo reagent based assay; format: functional; conditions: BaF3, 72 h
Method in brief: (§2)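 Ba/F3 cells stably expressing cytoplasmic TEL-FGFR1, -2, -3 or -4 fusions were treated in 96-well format, final DMSO 0.1%, for 72 h. Viability read by CellTiter-Glo luminescence after 10 min at room temperature. Inhibition calculated from blank- and control-corrected RLU; IC50 from 4-parameter concentration–response fit.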

BaF3 [6] = assay: Antiproliferative activity against mouse BaF3 cells expressing Tel-FGFR4 assessed as cell growth inhibition measured after 72 hrs by celltiter-glo reagent based assay; format: functional; conditions: BaF3, 72 h; method in brief: as §2
[7] = target: Protein cereblon/Fibroblast growth factor receptor 2 (Homo sapiens, UniProt P21802+Q96SW2); assay: PROTAC activity at CRBN/FGFR2 in human KATO III stomach cancer cell line membrane assessed as reduction in membrane bound FGFR2 at 100 nM measured for 6 hrs by flow cytometry analysis; format: cell membranes
Method in brief: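 Approx. 2 × 10^6 KATO III cells were treated 6 h at 100 nM. They were washed in cold PBS and stained with anti-FGFR2 (1:100, 4 °C, 1 h), then with Alexa Fluor 488 secondary (1:500, 4 °C, 1 h). Surface FGFR2 was read by flow cytometry on at least 100,000 events, with 488 nm excitation and FITC detection at 519 nm.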

[8] = system: KATO III stomach cancer cell line; assay: Antiproliferative activity against human KATO III stomach cancer cell line assessed as reduction in cell viability measured for 72 hrs by celltiter-glo reagent based assay; format: functional
Method in brief: (§3)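 Cancer lines KATO III, SNU16, NCI-H716, NCI-H1975, MV-4-11 and HEK293T treated 72 h; antiproliferative IC50 given as mean ± s.d. from three independent biological experiments.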

MV4-11 = assay: Antiproliferative activity against human MV4-11 cells assessed as reduction in cell viability measured for 72 hrs by celltiter-glo reagent based assay; format: functional; conditions: MV4-11, 72 h; method in brief: as §3
[9] = system: KATO III stomach cancer cell line; assay: Induction of cell cycle arrest in human KATO III stomach cancer cell line assessed as accumulation of cells at G0/G1 phase […] by flow cytometry analysis; format: functional, cell-based
Method in brief: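 KATO III cells harvested with EDTA-free trypsin, fixed in cold 70% ethanol overnight at −20 °C, stained with DNA staining solution 30 min at room temperature, analysed by flow cytometry.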

[10] = Half life in Sprague-Dawley rat at 3 mg/kg, iv measured at 0.083 to 24 hrs by LC-MS/MS analysis; format: ADME, organism-based; conditions: in vivo, time 0.083-24 hrs
Method in brief: (§4)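 Male Sprague Dawley rats, single dose i.v. 3 mg/kg or p.o. 20 mg/kg in 10% Solutol, 85% (10% HP-β-CD in saline), 5% DMSO, pH adjusted to 9–10.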

[11] = Half life in Sprague-Dawley rat at 20 mg/kg, po measured at 0.25 to 24 hrs by LC-MS/MS analysis; format: ADME, organism-based; conditions: in vivo, time 0.25-24 hrs; method in brief: as §4
[12] = Hepatotoxicity in ICR mouse assessed as effect on ALT level at 20 mg/kg, po measured for 30 days; format: toxicity, organism-based; conditions: in vivo, 720 h, time 30 day
Method in brief: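 ICR mice given 20 mg/kg/day orally for 30 days (n = 6), vehicle controls; mortality and clinical signs checked daily, then AST/ALT and creatinine, organ weights, haematology and H&E of heart, liver, spleen, lung, kidney.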

[13] = Toxicity in ICR mouse assessed as morphological changes in lung at 20 mg/kg, po measured for 30 days by hematoxyin-eosin staining based analysis; format: organism-based; conditions: in vivo, 720 h, time 30 day
Method in brief: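 ICR mice (n = 6) were dosed orally at 20 mg/kg/day for 30 days, alongside vehicle-treated controls. Mortality and clinical signs were checked daily. At the end, body and organ weights were recorded. Heart, liver, spleen, lung and kidney were examined by hematoxylin and eosin staining.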

[14] = Toxicity in BALB/c mouse xenografted with human SNU-16 cells assessed as tolerability at 20 mg/kg, po administered for 15 days and measured on day 2; format: organism-based; conditions: in vivo, 48 h, time 2 day
Method in brief: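 Female BALB/c nude mice, 5 weeks old (20–22 g), carried subcutaneous SNU-16 xenografts in the right flank. Dosing began at mean tumor volume 50–100 mm3, after randomization by body weight, n = 5. Mice received 20 mg/kg/day by gavage in 0.5% CMC-Na, QD for 15 d, with vehicle controls. Body weight was measured every 2 days.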

SNU-16 = assay: Antitumor activity against human SNU-16 cells xenografted in BALB/c nude mouse assessed as reduction in ERK1/2 phosphorylation in tumor at 20 mg/kg, po measured at 4 hrs; format: functional, organism-based
Method in brief: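 Female BALB/c nude mice, 5 weeks old (20–22 g), s.c. right-flank SNU-16 implants, randomized by body weight into groups (n = 5) once tumours reached 50–100 mm3. Dosing 20 mg/kg/day intragastric in 0.5% CMC-Na for 15 d; vehicle controls. Tumour width and length measured every 2 days; tumours harvested 4 h after last dose and lysates immunoblotted for pFGFR, FGFR2, pPLCγ, pErk.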

[15] = Clearance in mice at 3 mg/kg, iv measured at 0.083 to 24 hrs by LC-MS/MS analysis; conditions: mouse, in vivo
[16] = Oral bioavailability in mice at 20 mg/kg measured at 0.25 to 24 hrs by LC-MS/MS analysis; conditions: mouse, in vivo

Macrophage colony-stimulating factor 1 receptor (Homo sapiens), sequence (P07333 whole entry): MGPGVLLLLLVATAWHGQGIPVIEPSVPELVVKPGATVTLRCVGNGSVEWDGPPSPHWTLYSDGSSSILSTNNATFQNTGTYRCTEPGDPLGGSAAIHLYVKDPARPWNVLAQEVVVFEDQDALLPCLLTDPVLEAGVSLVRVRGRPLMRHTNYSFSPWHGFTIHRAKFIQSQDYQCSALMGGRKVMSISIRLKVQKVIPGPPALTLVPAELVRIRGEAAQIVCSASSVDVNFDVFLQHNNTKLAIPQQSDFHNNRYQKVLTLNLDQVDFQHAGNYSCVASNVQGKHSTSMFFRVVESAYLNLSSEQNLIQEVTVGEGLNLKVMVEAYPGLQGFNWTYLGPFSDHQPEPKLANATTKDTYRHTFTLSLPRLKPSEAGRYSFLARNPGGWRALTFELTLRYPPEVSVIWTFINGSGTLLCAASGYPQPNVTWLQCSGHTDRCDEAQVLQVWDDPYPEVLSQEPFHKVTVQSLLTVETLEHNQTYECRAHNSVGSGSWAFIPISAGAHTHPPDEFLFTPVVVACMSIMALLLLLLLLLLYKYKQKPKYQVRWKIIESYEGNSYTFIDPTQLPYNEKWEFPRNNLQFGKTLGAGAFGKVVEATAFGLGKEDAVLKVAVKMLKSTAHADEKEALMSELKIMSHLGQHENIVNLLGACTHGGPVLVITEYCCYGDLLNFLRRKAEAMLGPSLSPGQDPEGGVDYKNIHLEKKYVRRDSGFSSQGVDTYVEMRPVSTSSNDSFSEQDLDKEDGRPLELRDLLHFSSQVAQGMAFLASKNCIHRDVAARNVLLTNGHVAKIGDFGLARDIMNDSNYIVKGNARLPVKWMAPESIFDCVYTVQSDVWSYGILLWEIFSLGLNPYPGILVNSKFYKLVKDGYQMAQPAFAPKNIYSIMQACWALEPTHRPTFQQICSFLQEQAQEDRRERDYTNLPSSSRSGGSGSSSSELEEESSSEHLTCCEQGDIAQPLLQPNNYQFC
Fibroblast growth factor receptor 4 (Homo sapiens), sequence (P22455 22-802 limits assumed): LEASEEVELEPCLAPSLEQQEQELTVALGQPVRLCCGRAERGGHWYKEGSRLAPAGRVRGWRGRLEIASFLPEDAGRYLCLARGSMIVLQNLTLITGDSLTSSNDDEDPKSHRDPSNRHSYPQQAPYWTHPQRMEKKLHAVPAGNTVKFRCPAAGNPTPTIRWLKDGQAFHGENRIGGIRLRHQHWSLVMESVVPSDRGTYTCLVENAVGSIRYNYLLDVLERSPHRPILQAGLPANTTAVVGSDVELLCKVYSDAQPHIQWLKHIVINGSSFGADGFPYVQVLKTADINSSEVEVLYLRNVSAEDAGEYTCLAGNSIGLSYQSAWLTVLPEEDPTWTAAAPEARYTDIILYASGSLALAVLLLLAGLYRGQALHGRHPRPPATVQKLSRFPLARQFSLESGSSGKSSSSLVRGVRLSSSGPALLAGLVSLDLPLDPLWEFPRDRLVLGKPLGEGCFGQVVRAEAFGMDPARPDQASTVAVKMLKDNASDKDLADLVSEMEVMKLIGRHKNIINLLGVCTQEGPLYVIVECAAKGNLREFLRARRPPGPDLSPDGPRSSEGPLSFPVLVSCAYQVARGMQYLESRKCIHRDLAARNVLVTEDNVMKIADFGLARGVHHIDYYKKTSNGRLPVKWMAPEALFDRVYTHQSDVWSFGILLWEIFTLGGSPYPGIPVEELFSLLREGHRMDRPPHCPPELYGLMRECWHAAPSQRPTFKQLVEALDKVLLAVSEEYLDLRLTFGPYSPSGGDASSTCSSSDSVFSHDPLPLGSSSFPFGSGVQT
Fibroblast growth factor receptor 2 (Homo sapiens), sequence (P21802 22-821 limits assumed): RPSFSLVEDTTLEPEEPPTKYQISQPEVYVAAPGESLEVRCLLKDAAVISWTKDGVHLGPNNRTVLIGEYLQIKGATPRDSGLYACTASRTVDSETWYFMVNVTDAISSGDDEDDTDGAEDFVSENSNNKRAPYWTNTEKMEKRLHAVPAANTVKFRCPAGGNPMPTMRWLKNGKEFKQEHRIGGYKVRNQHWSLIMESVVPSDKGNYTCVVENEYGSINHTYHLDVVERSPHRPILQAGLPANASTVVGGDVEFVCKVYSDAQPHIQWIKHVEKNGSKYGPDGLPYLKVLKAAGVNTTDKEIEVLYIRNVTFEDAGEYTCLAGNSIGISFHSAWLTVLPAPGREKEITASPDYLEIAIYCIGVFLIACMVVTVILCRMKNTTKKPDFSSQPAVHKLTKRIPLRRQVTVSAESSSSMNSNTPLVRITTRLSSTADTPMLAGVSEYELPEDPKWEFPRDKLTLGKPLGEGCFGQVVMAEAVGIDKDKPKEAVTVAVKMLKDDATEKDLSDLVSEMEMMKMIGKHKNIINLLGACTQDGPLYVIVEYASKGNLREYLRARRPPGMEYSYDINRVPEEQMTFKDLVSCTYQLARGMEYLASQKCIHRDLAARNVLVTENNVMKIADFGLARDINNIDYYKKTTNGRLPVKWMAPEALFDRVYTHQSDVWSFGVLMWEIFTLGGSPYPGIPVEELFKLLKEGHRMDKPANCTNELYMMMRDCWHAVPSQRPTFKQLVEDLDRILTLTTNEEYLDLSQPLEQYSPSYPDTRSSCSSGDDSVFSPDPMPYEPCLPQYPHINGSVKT
Protein cereblon/Fibroblast growth factor receptor 2, sequence (P21802 22-821 limits assumed): as above
Protein cereblon/Fibroblast growth factor receptor 2, sequence (Q96SW2 whole entry partner): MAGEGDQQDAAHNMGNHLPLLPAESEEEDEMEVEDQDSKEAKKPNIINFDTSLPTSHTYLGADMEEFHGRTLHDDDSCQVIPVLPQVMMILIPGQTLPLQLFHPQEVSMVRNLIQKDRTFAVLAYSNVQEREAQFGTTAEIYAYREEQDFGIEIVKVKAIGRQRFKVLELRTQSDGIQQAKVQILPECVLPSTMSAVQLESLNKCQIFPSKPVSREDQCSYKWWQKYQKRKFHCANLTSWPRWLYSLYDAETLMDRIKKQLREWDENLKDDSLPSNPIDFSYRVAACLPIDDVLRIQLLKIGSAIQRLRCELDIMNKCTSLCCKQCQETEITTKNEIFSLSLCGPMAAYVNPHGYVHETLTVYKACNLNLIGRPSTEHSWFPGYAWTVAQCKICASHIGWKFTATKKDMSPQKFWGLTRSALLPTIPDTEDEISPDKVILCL

SMILES: COc1cc(OC)c(Cl)c(NC(=O)N(C)c2cc(Nc3ccc(N4CCN(C(=O)C5CCN(c6ccc7c(c6)C(=O)N(C6CCC(=O)NC6=O)C7=O)CC5)CC4)cc3)ncn2)c1Cl (stereo not drawn)
- inhibition [1]: 87%
- inhibition [2]: 76%
- Activity [3]: inactive
- Activity [4]: inactive
- IC50 (BaF3 [5]): 10.3 nM
- IC50 (BaF3 [6]): > 10000 nM
- Activity [7]: Active
- IC50 [8]: 29.1 nM
- IC50 (MV4-11): > 10000 nM
- Activity [9]: Active
- half-life [10]: 0.97 h
- half-life [11]: 1.47 h
- Activity [12]: Non-Toxic
- Activity [13]: Non-Toxic
- Activity [14]: Non-Toxic
- Activity (SNU-16): Active
- clearance [15]: 121 mL/min/kg
- bioavailability [16]: 13.1%
